Results as given in ChEMBL document CHEMBL1138335, “New N-arachidonoylserotonin analogues with potential "dual" mechanism of action against pain” (J Med Chem, 2007).
Calls of active or inactive are those of the source. The rule behind the calls is not given here.

Key:
[1] = molecular target: T1, Fatty-acid amide hydrolase 1 (Rattus norvegicus, UniProt P97612); assay: Inhibition of rat brain FAAH assessed by measuring [14C]anandamide hydrolysis after 30 mins
T1 sequence (P97612 whole entry): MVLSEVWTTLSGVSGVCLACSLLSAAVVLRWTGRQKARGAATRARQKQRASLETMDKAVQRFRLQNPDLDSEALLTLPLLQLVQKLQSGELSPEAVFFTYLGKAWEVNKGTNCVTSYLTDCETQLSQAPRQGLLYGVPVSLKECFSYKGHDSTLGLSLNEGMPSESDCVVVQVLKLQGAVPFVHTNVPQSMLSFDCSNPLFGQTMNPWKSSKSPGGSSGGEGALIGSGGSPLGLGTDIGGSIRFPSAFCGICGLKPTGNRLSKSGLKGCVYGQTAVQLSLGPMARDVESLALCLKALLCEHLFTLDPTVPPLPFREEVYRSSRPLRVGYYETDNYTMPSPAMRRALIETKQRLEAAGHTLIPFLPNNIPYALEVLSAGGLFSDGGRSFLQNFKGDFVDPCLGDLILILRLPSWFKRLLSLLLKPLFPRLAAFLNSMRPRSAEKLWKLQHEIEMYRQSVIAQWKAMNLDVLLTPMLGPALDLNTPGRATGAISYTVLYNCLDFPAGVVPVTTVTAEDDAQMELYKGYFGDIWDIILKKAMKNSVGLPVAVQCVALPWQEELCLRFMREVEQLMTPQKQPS

[2] = molecular target: Transient receptor potential cation channel subfamily V member 1 (Homo sapiens, UniProt Q8NER1); assay: Antagonist activity at human recombinant TRPV1 receptor expressed in HEK293 cells assessed as inhibition of capsaicin-induced intracellular calcium elevation; assay type: functional, cell-based
Outline: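 Stably transfected HEK293 cells grown in MEM with nonessential amino acids, 10% FCS, 0.2 mM glutamine, 37 °C. Plated on poly-L-lysine a day before. Loaded 2 h at 25 °C with 4 µM Fluo-3 AM, washed, trypsinized, resuspended in Tyrode pH 7.4.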

RBL-2H3 = assay: Inhibition of anandamide uptake in RBL-2H3 cells upto 25 uM after 5 mins by anandamide membrane transport assay; assay type: functional, cell-based; details: Rattus norvegicus
Mus musculus = assay: Antinociceptive activity in ip dosed mouse assessed as inhibition of formalin-induced hyperalgesia; assay type: functional, organism-based
Outline: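 Mice given compound ip 15 min before 1.25% formalin into the dorsal hind paw (n = 8–10 per group). Doses were 0.3–5 or 1–10 mg/kg. Some groups also got AM251 or AM630 (3 mg/kg ip) or I-RTX (0.1–0.2 mg/kg ip) 5 min earlier. Lifting, licking, flinching and similar behaviour timed every 5 min for 60 min. IC50 estimated at 40 min post-formalin.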

[3] = molecular target: T2, Fatty-acid amide hydrolase 1 (Rattus norvegicus) (UniProt P97612); details: at 50 µM
T2 sequence (whole entry): T1 sequence (P97612 whole entry)

Sequence of Transient receptor potential cation channel subfamily V member 1 (Q8NER1 whole entry): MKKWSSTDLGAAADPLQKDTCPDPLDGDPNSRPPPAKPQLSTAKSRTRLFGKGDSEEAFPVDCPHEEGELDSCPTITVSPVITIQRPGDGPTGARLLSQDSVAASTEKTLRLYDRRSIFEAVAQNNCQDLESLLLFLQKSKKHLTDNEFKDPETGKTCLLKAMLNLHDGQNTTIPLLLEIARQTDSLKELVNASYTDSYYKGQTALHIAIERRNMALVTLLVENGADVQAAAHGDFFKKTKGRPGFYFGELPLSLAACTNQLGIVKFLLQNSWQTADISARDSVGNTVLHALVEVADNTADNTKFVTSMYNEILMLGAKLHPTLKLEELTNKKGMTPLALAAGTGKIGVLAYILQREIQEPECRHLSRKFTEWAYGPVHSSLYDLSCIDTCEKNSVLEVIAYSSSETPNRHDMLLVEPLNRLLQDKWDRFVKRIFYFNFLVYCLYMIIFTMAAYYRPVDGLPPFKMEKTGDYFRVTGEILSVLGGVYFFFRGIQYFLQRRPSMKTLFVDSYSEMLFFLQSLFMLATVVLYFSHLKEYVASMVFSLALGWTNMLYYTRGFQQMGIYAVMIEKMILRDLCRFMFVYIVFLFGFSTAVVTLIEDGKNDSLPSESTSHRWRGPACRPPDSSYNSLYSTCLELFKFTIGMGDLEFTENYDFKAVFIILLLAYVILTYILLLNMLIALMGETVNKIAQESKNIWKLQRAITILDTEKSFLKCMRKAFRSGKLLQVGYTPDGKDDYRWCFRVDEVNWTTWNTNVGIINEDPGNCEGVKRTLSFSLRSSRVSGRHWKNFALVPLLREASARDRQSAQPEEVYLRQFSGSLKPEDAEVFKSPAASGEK

Structure (SMILES) | IC50 [1] | IC50 [2] | Activity (RBL-2H3) | IC50 (Mus musculus) | inhibition [3]
O=C(CCCCCCc1ccccc1)NCCc1c[nH]c2ccc(O)cc12 | > 50 µM | 9.12 µM |  |  | 
CCCCCCCCCCCC(=O)NCCc1c[nH]c2ccc(O)cc12 | > 50 µM | 0.74 µM |  |  | 
O=C(CCCCCCCc1ccccc1)NCCc1c[nH]c2ccc(O)cc12 | 34 µM | 2.13 µM |  |  | 
CCCCCc1cccc(CC(=O)NCCc2c[nH]c3ccc(O)cc23)c1 | > 50 µM | 0.24 µM |  |  | 
CCCCCc1cccc(-c2cccc(CCCC(=O)NCCc3c[nH]c4ccc(O)cc34)c2)c1 | 50 µM | > 10 µM |  |  | 
O=C(NCCc1c[nH]c2ccc(O)cc12)Oc1ccc(OCc2ccccc2)cc1 | 1.17 µM | > 10 µM | inactive |  | 
O=C(Cc1cccc(-c2ccccc2)c1)NCCc1c[nH]c2ccc(O)cc12 | > 50 µM | 0.43 µM |  | 5 mg/kg | 
CCCCCc1cccc(NC(=O)NCCc2c[nH]c3ccc(O)cc23)c1 | > 50 µM | 2.63 µM |  |  | 
C=C(C)[C@]12C[C@@H](C)[C@@]34O[C@](Cc5ccccc5)(O[C@@H]1[C@@H]3C=C(COC(=O)Cc1cc(I)c(O)c(OC)c1)C[C@]1(O)C(=O)C(C)=C[C@@H]41)O2 |  |  |  |  | < 10%
O=C(NCCc1c[nH]c2ccc(O)cc12)Oc1ccc2ccccc2c1 | 10 µM | > 10 µM | inactive |  | 
O=C(NCCc1c[nH]c2ccc(O)cc12)Oc1ccc(Cl)cc1 | 6.8 µM | > 10 µM |  |  | 
O=C(NCCc1c[nH]c2ccc(O)cc12)Oc1cccc(C(F)(F)F)c1 | 2.2 µM | > 10 µM |  |  | 
CC(C)(C)c1ccc(OC(=O)NCCc2c[nH]c3ccc(O)cc23)cc1 | > 10 µM | 5.25 µM |  |  | 
O=C(NCCc1ccccc1)NCCc1c[nH]c2ccc(O)cc12 | > 50 µM | > 10 µM |  |  | 
O=C(CCCCC1CCSS1)NCCc1c[nH]c2ccc(O)cc12 (racemic) | > 50 µM | > 10 µM |  |  | 
O=C(NCCc1ccc(Oc2ccccc2)cc1)NCCc1c[nH]c2ccc(O)cc12 | > 50 µM | > 10 µM |  |  | 
O=C(NCCc1c[nH]c2ccc(O)cc12)Oc1cccc(Cl)c1 | 1.9 µM | > 10 µM |  |  | 
O=C(NCCc1c[nH]c2ccc(O)cc12)Nc1cccc(-c2ccccc2)c1 | > 50 µM | 0.72 µM |  |  | 
O=C(NCCc1c[nH]c2ccc(O)cc12)Oc1cccc(I)c1 | 1.8 µM | > 10 µM |  |  | 
CCCCC/C=C\C/C=C\C/C=C\CCCCC(=O)NCCc1c[nH]c2ccc(O)cc12 | 10 µM | 0.95 µM |  |  | 

Structure (SMILES) | IC50 [1] | IC50 [2] | Activity (RBL-2H3) | IC50 (Mus musculus) | inhibition [3]
CCCCC/C=C\C/C=C\C/C=C\C/C=C\CCCC(=O)NCCc1c[nH]c2ccc(O)cc12 | 8 µM | 0.27 µM |  | 0.5 mg/kg | 
CCCCCCCCCCC(=O)NCCc1c[nH]c2ccc(O)cc12 | > 50 µM | 0.76 µM |  |  | 
O=C(NCCc1c[nH]c2ccc(O)cc12)Oc1cccc(-c2ccccc2)c1 | 0.5 µM | > 10 µM | inactive | 4 mg/kg | 
O=C(NCCc1ccc(Cl)cc1)NCCc1c[nH]c2ccc(O)cc12 | > 50 µM | > 10 µM |  |  | 
CCCCC/C=C\C/C=C\CCCCCCCC(=O)NCCc1c[nH]c2ccc(O)cc12 | 30 µM | 1.82 µM |  |  | 
CCCCCc1ccc2ccc(CCCC(=O)NCCc3c[nH]c4ccc(O)cc34)cc2c1 | 50 µM | > 10 µM |  |  | 
O=C(NCCc1c[nH]c2ccc(O)cc12)Oc1ccc(I)cc1 | 5 µM | > 10 µM |  |  | 
CC/C=C\C/C=C\C/C=C\CCCCCCCC(=O)NCCc1c[nH]c2ccc(O)cc12 | 10 µM | 0.47 µM |  |  | 
CCCCCCCC/C=C\CCCCCCCC(=O)NCCc1c[nH]c2ccc(O)cc12 | > 50 µM | 2.57 µM |  |  | 
CCCCC/C=C\C/C=C\CCCCCCCCOC(=O)NCCc1c[nH]c2ccc(O)cc12 | > 50 µM | > 10 µM |  |  | 
CC(C)(C)c1ccc(CNC(=O)NCCc2c[nH]c3ccc(O)cc23)cc1 | 50 µM | 3.8 µM |  |  | 
CCCCCc1cccc(OC(=O)NCCc2c[nH]c3ccc(O)cc23)c1 | 3.6 µM | 2.4 µM | inactive |  | 
CC(C)(C)c1cccc(OC(=O)NCCc2c[nH]c3ccc(O)cc23)c1 | 3.7 µM | > 10 µM |  |  | 
O=C(CCCCCCCCc1ccccc1)NCCc1c[nH]c2ccc(O)cc12 | 30 µM | 0.68 µM |  |  | 
O=C(NCCc1c[nH]c2ccc(O)cc12)Oc1ccc(C(F)(F)F)cc1 | 6.4 µM | > 10 µM |  |  | 
O=C(NCCc1ccc(-c2ccccc2)cc1)NCCc1c[nH]c2ccc(O)cc12 | > 50 µM | > 10 µM |  |  | 
CCCCC/C=C\C/C=C\C/C=C\C/C=C\CCCCOC(=O)NCCc1c[nH]c2ccc(O)cc12 | > 50 µM | 2.82 µM |  |  | 
CCCCC/C=C\C/C=C\C/C=C\CCCCCOC(=O)NCCc1c[nH]c2ccc(O)cc12 | > 50 µM | > 10 µM |  |  | 
CC/C=C\C/C=C\C/C=C\CCCCCCCCOC(=O)NCCc1c[nH]c2ccc(O)cc12 | > 50 µM | > 10 µM |  |  | 
